According to article PMC11969896 (Virology Journal, 2025):
Values joined by “and” are separate entries in the source; they are usually repeats but may differ in a detail not shown here. Equal entries are not always repeated.

Legend:
Cytotoxicity [1] = format: cell-based; conditions: mouse, BV2 cells
MNV^CW3 [2] = test: Cell viability-based anti-MNV screening in MNV^CW3-infected BV2 cells; set-up: species or system murine norovirus; conditions: MNV^CW3 infection, 40 μg/mL compound, 24 h, DMSO control about 2.7%
Method in brief: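 BV2 cells plated at 10,000/well 16–18 h before infection with MNV^CW3 at MOI 0.25 for 1 h. Medium then replaced with 40 μg/mL compound or DMSO vehicle. Viability read after 24 h as ATP level by luminescence kit. At least 3 biological repeats.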

MNV^CR6 = MNV^CR6 replication in cell culture; format: cell-based, murine norovirus; conditions: BV2 and RAW264.7 cells
MNV^CW3 [3] = test: MNV viral genome copies quantification; format: cell-based, murine norovirus; conditions: BV2 cells, 40 μg/mL (97 μM), 24 h treatment
MNV^CW3 [4] = test: Cell viability of MNV^CW3-infected RAW264.7 cells; format: cell-based, murine norovirus; conditions: RAW264.7 cells after MNV^CW3 infection, 24 h
MNV^CW3 [5] = test: MNV plaque assay; format: cell-based, murine norovirus; conditions: RAW264.7 cells, 40 μg/mL, 24 h
Method in brief: (§1)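 Infected cells harvested at 24 hpi and frozen at −80 °C. RAW264.7 monolayers seeded at 1.8 × 10^6 cells/well; 16 h later, tenfold serial lysate dilutions applied for 1 h with rocking. Overlay of MEM, 10% FBS, 2 mM L-glutamine, 10 mM HEPES and 1% methylcellulose, incubated 2 days. Plaques stained with 0.2% crystal violet in 20% ethanol.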

MNV^CW3 [6] = test: MNV viral genome copies quantification; format: cell-based, murine norovirus; conditions: RAW264.7 cells, 40 μg/mL, 24 h
HNV RdRp = target: T1, HNV RdRp (Norovirus Hu/GII.4/Sydney348/97O/AU, UniProt Q2N379); test: RdRp inhibition assay; format: biochemical, human norovirus (G II 0.4/Sydney/2006)
T1 sequence (Q2N379 1-510): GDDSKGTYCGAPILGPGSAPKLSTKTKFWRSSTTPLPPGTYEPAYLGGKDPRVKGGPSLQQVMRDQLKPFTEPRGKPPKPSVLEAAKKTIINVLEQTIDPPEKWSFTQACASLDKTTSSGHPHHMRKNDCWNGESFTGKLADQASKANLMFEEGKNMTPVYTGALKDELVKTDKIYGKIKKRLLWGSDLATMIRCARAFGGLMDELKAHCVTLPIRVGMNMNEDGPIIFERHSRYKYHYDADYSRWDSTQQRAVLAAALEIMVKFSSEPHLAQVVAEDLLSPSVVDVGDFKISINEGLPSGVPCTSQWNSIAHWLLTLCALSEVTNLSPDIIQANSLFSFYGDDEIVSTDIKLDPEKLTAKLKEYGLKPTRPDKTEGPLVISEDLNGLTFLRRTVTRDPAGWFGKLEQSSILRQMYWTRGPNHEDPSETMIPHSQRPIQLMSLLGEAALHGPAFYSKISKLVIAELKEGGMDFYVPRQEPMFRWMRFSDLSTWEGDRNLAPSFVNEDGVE
Method in brief: (§2)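 MNV^CW3 RdRp (GST-tagged) or HNV GII.4 Sydney/2006 RdRp (His-tagged) expressed in E. coli BL21(DE3) and affinity-purified. Enzyme preincubated with compound 10 min at 30 °C in 10 mM PBS pH 7.5, 2.5 mM MnCl2, 5 mM DTT. Poly(C) and GTP then added (final 2.8 μM enzyme, 40 μg/mL poly(C), 25 μM GTP), 30 min at 30 °C. EDTA stop; dsRNA by PicoGreen (ex 480/em 520 nm); normalized to 0.5% DMSO vehicle.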

MNV RdRp = target: T2, MNV RdRp (Norovirus, UniProt Q80J95); test: Size-exclusion chromatography of MNV RdRp with or without compound; set-up: species or system murine norovirus; conditions: 60 μM compound
T2 sequence (Q80J95 1178-1687 limits assumed): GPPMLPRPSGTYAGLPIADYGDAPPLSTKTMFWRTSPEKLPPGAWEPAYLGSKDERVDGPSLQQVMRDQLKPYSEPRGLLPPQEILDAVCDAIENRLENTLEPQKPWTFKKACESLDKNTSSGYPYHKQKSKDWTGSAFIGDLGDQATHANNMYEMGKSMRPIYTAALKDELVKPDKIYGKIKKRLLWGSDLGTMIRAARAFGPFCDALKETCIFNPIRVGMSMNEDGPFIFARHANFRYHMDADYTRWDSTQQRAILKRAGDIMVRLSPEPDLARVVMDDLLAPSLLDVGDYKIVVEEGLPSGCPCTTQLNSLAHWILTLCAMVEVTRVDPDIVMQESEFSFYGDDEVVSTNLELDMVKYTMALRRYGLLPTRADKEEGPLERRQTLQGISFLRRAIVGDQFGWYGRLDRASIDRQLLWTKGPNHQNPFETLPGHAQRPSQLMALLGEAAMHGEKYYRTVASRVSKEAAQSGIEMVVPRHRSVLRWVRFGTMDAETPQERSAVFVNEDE
Method in brief: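 Purified RdRp, with or without 60 μM compound, run on a Superose 6 10/300 GL gel-filtration column equilibrated in 20 mM Tris-HCl pH 8.0, 150 mM NaCl, at 0.4 mL/min.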

Cytotoxicity [7] = format: cell-based; conditions: mouse, RAW264.7 cells
MNV^CW3 RdRp = target: T3, MNV^CW3 RdRp (Norovirus, UniProt Q80J95); test: RdRp inhibition assay; format: biochemical, murine norovirus
T3 sequence (Q80J95 1178-1687 limits assumed): T2 sequence (Q80J95 1178-1687 limits assumed)
Method in brief: as §2

MNV^CW3 [8] = test: MNV plaque assay; format: cell-based, murine norovirus; conditions: BV2 cells, 97 μM, 24 h
Method in brief: as §1

Row | Structure (SMILES) | CC50 (Cytotoxicity [1]) | cell viability (ratio of live cells) (MNV^CW3 [2]) [%] | cell viability after MNV^CR6 infection (MNV^CR6) | MNV^CR6 plaque numbers (MNV^CR6; 97 μM) | MNV^CR6 viral genome copies (MNV^CR6; 97 μM (40 μg/mL)) | decrease of MNV^CW3 RNA level vs DMSO vehicle control (MNV^CW3 [3]) | concentration of maximum effectiveness (cell viability) (MNV^CW3 [4]) [µg/mL] | MNV^CW3 viral titers (MNV^CW3 [5]) | MNV^CW3 genome copy number (MNV^CW3 [6]) | IC50 (HNV RdRp) [µM] | inhibition of HNV RdRp (HNV RdRp; same assay, normalized to DMSO vehicle control) | main SEC peak formed by the protein when compound added (aggregation check) (MNV RdRp) | CC50 (Cytotoxicity [7]) [µM] | IC50 (MNV^CW3 RdRp) [µM] | inhibition of MNV^CW3 RdRp (MNV^CW3 RdRp; 35 μM RdRp in the reaction system, vs vehicle (0.5% DMSO), 4 μL of 100 μM compound (4 μM Co-29 final)) [%] | formation of MNV^CW3 plaques (viral titer) (MNV^CW3 [8])
1 | N#Cc1c(-c2ccccc2O)nc(SCC(=O)Nc2cc(F)cc(F)c2)[nH]c1=O [Co-29, 2-((5-cyano-4-(2-hydroxyphenyl)-6-oxo-1,6-dihydropyrimidin-2-yl)thio)-N-(3,5-difluorophenyl)acetamide] | ~52.2 µg/mL and ~126 µM | 36.9 | increased cell viability | decreased plaque numbers | low levels of viral genome copies | more than 2 Log10-fold | 40 | decreased | decreased | 36.6 | more than 70% | did not change | 105 | 32 | > 75 | dramatically inhibited
2 | C[C@@]1(O)[C@H](O)[C@@H](CO)O[C@H]1n1ccc(N)nc1=O [Compound 2CMC, 2′-C-methyl-cytidine, reference compound] |  |  |  |  |  |  |  | decreased | decreased |  |  |  |  |  |  | 
